High-throughput results from PubChem BioAssay.
NOD2 RIPK2 PPI: NOD2-RIPK2 binding disruptors in cells, primary screen, fluorescence, CHO cells, BLA complementation; inhibition, % at 4.98 µM; AID 624267, 2012; hit rate 0.38% among 360,000; CCF4 ratio; in the data active = inhibition above about 21%
TLR4 MyD88 comp: inhibitors of TLR4-MyD88 association in cells, primary screen, cell-based, HeLa CL3-4, BLA complementation, FRET ratio; Toll-like receptor 4 (Homo sapiens) + Myeloid differentiation primary response protein …; HeLa CL3-4 TLR4/MyD88 BLA complementation; inhibition, % at 8.4 µM; hit rate 0.18% among 200,000; AID 861, 2007; in the data active = inhibition above about 25%
Target sequence (O00206 whole entry, looked up): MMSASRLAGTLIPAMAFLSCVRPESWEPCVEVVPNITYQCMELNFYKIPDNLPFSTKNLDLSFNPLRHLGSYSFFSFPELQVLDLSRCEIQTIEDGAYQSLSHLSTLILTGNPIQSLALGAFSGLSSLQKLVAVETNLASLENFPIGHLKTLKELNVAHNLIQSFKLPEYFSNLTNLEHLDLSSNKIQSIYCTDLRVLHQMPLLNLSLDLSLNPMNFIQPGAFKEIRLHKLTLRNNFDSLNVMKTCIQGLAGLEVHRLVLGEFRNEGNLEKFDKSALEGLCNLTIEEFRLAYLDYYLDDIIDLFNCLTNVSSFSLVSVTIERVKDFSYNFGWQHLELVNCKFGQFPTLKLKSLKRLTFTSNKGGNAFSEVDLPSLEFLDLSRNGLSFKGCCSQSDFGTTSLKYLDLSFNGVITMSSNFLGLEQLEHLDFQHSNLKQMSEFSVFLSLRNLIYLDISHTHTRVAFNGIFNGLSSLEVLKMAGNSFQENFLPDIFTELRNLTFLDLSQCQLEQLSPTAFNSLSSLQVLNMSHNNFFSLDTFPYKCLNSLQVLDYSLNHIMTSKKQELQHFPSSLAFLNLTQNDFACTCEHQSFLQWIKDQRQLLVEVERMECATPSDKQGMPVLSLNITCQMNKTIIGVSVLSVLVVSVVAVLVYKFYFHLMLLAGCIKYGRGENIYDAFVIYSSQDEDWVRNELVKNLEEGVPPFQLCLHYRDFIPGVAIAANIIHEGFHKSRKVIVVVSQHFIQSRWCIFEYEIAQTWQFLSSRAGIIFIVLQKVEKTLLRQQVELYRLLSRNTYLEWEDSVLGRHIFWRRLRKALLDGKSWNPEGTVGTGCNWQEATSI
Target sequence (Q99836 whole entry, looked up): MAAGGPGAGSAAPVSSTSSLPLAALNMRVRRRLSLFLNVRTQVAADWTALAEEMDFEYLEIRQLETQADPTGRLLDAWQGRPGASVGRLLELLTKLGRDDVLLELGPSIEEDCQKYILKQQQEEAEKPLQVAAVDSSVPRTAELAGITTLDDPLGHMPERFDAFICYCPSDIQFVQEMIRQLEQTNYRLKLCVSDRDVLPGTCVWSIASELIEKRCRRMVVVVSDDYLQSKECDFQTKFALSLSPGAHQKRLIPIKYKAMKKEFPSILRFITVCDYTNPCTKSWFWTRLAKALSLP
TLR9-MyD88 inh: inhibitors of TLR9-MyD88 association in cells, primary screen, cell-based, CHO, BLA complementation, fluorescence; AID 504734, 2011; inhibition, % at 4.98 µM; CCF4 FRET ratio; Toll-like receptor 9 (Homo sapiens) + Myeloid differentiation primary response protein …; hit rate 0.21% among 340,000;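 active = inhibition above the mean over all tested compounds plus 3 SD, cut at about 21% in these data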
CHOP inhibitor: inhibitors of CHOP promoter induction, primary screen, cell-based, unfolded protein response, luciferase reporter; CHO-K1 CHOP-promoter luciferase, tunicamycin-induced, 15-18 h; inhibition, % at 10 µM; hit rate 3.8% among 220,000;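 active = compounds that reduced the stress-induced luciferase reporter signal by more than about 70% of percent inhibition, limit read from the data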
UPR CHOP act: activators of apoptotic CHOP UPR arm, primary screen, cell-based, CHO-CHOP luciferase reporter, luminescence, uHTS. UPR activation; percent of tunicamycin response over DMSO baseline. activation, % at 10 µM. hit rate 0.34% among 330,000;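 active = at 10 µM dose, activation of 40% or more, normalized to positive control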
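Material: CHO-CHOP cells, stable luciferase reporter of PERK-eIF2a-CHOP signalling; quantity: 500 reporter cells seeded per well; buffer or medium: F12 medium containing 10% fetal bovine serum; compound: one dose, 10 µM in 0.5% DMSO; incubation: 6 h compound treatment, 37 °C; measured by: Steady-Glo luciferase luminescence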
UPR XBP1 act: activators of adaptive XBP1 UPR arm, primary screen, cell-based, CHO-XBP1 luciferase reporter, luminescence, uHTS; hit rate 0.33% among 330,000; IRE1-XBP1 UPR activation; percent of tunicamycin response, DMSO as zero; AID 463104, 2010; activation, % at 20 µM;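 active = versus positive control, 20 µM dose yields 30% or more activation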
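Signal: luciferase luminescence; Assay system: CHO-XBP1 luciferase reporter cells; Amount: one thousand reporter cells per well; Dosing: 20 µM single concentration, DMSO 1%; Benchmarks: high control tunicamycin 10 µg/mL final, low control DMSO vehicle only; Schedule: 6 h compound exposure at 37 °C, 5% CO2; Evaluation: percent activation relative to tunicamycin reference.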
Numbers stand for hits; - = inactive; . = no result given. The entries come from a sample that favours hits as a whole.

SMILES	NOD2 RIPK2 PPI	TLR4 MyD88 comp	TLR9-MyD88 inh	CHOP inhibitor	UPR CHOP act	UPR XBP1 act
COc1ccccc1/C=C/C(=O)OCC(=O)N1c2ccccc2CC1C (stereo not drawn)	-	.	-	.	-	-
O=C(NC12CC3CC(CC(C3)C1)C2)C1CC(=O)N(c2ccc(Br)cc2)C1 (stereo not drawn)	-	-	-	70	-	-
Cc1ccc(NC(=O)CN2CCCCCC2)c(Br)c1	-	-	-	75	.	.
COc1ccccc1CC(=O)Nc1ccc(S(=O)(=O)N(C)C2CCN(C)CC2)cc1	-	.	-	.	-	-
Cc1ccc(-c2cc(-c3ccc(F)cc3)c(C#N)c(N)n2)o1	-	-	-	-	-	-
O=C(CCSc1nc(-c2ccco2)cc(C(F)(F)F)n1)N1CCN(c2ccccn2)CC1	-	-	-	88	-	-
COc1ccccc1-c1c(C)nn2c(N3CCOCC3)cc(C)nc12	-	.	-	.	-	-
C=CCN=C1NN=C(c2ccc3c(c2)OCCO3)CS1	-	-	-	70.6	-	-
COc1ccc(C(=O)c2ccc(Cl)cc2)c2ccccc12	-	-	-	-	-	-
O=C(/C=C/c1ccccc1)NCCSc1ccc(Cl)cc1	-	-	-	77	-	-
COCCn1c(C)cc(C2=NNC(=Nc3ccccc3F)SC2)c1C	-	-	-	70.0	-	-
CCC(C(=O)NC(C)(C)C)n1c(C(c2ccccc2)c2ccccc2)nc2ccccc21 (stereo not drawn)	-	.	.	.	.	.
Cc1occc1C(=O)N1CCN(c2ccc(Cl)c(Cl)c2)CC1	-	-	-	75	-	-
CCN(CCNC(=O)C1CCN(Cc2nc(-c3cccc(Cl)c3)oc2C)CC1)c1ccccc1	-	-	-	95	-	-
O=S1(=O)CCOC(CO)CN1Cc1ccc(Cl)c(Cl)c1 (stereo not drawn)	-	.	-	.	-	-
O=C(Nc1ncnc2c1ncn2[C@@H]1O[C@H](/C=C/C(=O)N2CCN(c3ccc(F)cc3)CC2)[C@@H](O)[C@H]1O)c1ccccc1	-	.	.	.	.	.
O=C(COc1ccc(S(=O)(=O)NC2CCCCC2)cc1Cl)Nc1ccc2c(c1)OCO2	-	-	-	86	-	-
Cc1cccc(C)c1OCc1nnc(NC(=O)CSc2ccc(Cl)cc2)s1	-	-	-	82.9	-	-
N/C(=N\OC(=O)c1ccc(Cl)cc1Cl)c1ccccn1	-	-	-	79.2	-	-
CCN(CCNC(=O)C1CCCN(Cc2nc(-c3ccc(OC)cc3)oc2C)C1)c1ccccc1 (stereo not drawn)	-	-	-	-	-	-
Cc1cccc(NC(=O)c2cc([N+](=O)[O-])ccc2NC2CCCCC2)c1	-	-	-	73	-	-
CCOc1cc(CNCCc2ccc(S(N)(=O)=O)cc2)ccc1OCc1ccc(Cl)cc1	-	-	-	89.5	-	-
Cc1cccc(C(=O)N[C@H](C(=O)Nc2cc(S(=O)(=O)N3CCCCC3)ccc2C)C(C)C)c1	-	-	-	-	-	-
O=C(NC1CCCCCC1)c1cc2n(n1)C(C(F)(F)F)CC(c1ccco1)N2 (stereo not drawn)	-	-	-	74.1	-	-
c1ccc2nc(-c3ccc(N4CCOCC4)cc3)ccc2c1	-	-	-	90	-	-
SMILES	NOD2 RIPK2 PPI	TLR4 MyD88 comp	TLR9-MyD88 inh	CHOP inhibitor	UPR CHOP act	UPR XBP1 act
O=C1/C(=C/c2cccc(Br)c2)SC(=S)N1/N=C/c1cc([N+](=O)[O-])ccc1O	-	.	-	-	-	-
CC(C)OC(=O)CSc1nnc(-c2ccc(Cl)cc2Cl)o1	-	-	-	-	-	-
COc1ccc2nc3ccccc3nc2c1NC(=O)c1ccc(Br)cc1	-	-	-	79	-	-
COC(=O)Cc1ccc(NC(=S)NNC(=O)C2CC2)cc1	-	.	-	-	-	-
COc1ccc(S(=O)(=O)Nc2nnc(Cc3ccc(OC)c(OC)c3)s2)cc1	-	-	-	-	-	-
O=[N+]([O-])c1nn(-c2ccc3c(c2)OCCO3)n(O)c1=NC1CCCCC1	-	-	-	87	-	-
CCS(=O)(=O)N1Cc2ccccc2CC1C(=O)OCC(=O)Nc1ccc(SC(F)F)cc1 (stereo not drawn)	-	-	-	93	-	-
O=C(NCCc1cccc(Cl)c1)c1cccc(-n2cnnn2)c1	-	.	-	.	-	-
Cc1[nH]c2ccccc2c1NC(=O)CN1CCN(c2cccc(C(F)(F)F)c2)CC1	-	-	-	-	-	-
Cn1c(SCC(=O)Nc2cccnc2Cl)nc2ccccc21	-	.	-	.	-	-
CCC(=O)Nc1cc2nn(-c3ccccc3)nc2cc1Cl	-	-	-	79.0	-	-
OC[C@@H]1[C@@H](c2ccccc2)C(c2ccccc2)=NN1c1ccccc1	-	.	-	.	-	-
COc1ccccc1/C=C/C(=O)OCC(=O)Nc1cc(C(F)(F)F)ccc1N1CCOCC1	-	-	-	-	.	.
Cc1ccc(SCc2cc(=O)[nH]c(N3CCN(Cc4ccc5c(c4)OCO5)CC3)n2)cc1	-	-	-	75	-	-
Brc1ccc(CSc2nccn2-c2ccccc2)cc1	22	-	-	76	-	-
COc1ccccc1C1CC(c2cccs2)=Nc2ccccc2S1 (stereo not drawn)	-	-	-	84.0	-	-
CCN(CC)C(=O)CSc1nc2ncc(Br)cc2[nH]1	-	-	-	-	-	-
COc1ccc(Cl)cc1NC(=O)CCN1C(=O)C2C3C=CC(C4CC34)C2C1=O (stereo not drawn)	-	.	-	.	-	-
O=C(Nc1ccccc1N1CCCCC1)c1cccs1	-	-	-	86	-	-
CN=c1scc(-c2ccccc2F)n1/N=C/c1ccc[nH]1	-	-	-	97.5	-	-
Cc1cccc(C)c1OCc1cc(C(=O)N(C)Cc2nc3ccccc3[nH]2)no1	-	.	-	.	-	-
CC(Oc1ccccc1)C(=O)Nc1ccc(F)c(S(=O)(=O)N2CCOCC2)c1 (stereo not drawn)	-	.	-	.	-	-
c1ccc2c(c1)OCC(CNc1ncnc3sccc13)O2 (stereo not drawn)	-	-	-	79	.	.
